Measured values taken from ChEMBL document CHEMBL1140439, “Pharmacophore modeling, docking, and principal component analysis based clustering: combined computer-assisted approaches to identify new inhibitors of the human rhinovirus coat protein” (J Med Chem, 2005).

Columns and labels:
[1] = Effective concentration dissolved in DMSO against HRV serotype 39 in OH-I cells by multiple-cycle CPE inhibition assay; spectrophotometric; assay type: functional, cell-based, Homo sapiens
How it was run: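 HRV serotype 39 CPE inhibition assay in triplicate 85% confluent OH-I monolayers, 2% McCoy's, 0.25% DMSO final, compound at 100–0.1 ug/mL. Once virus controls reached 80–100% CPE (32–320 TCID50), cells were stained with 0.4% crystal violet for 20–30 min at room temperature, destained with 30% methanol/10% acetic acid, and OD read at 550 nm. EC50 is the concentration giving a 50% OD increase versus virus control, from Chou–Chou dose-effect analysis.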

[2] = Percent toxicity at 10 ug/mL on OH-I cells; assay type: functional, Homo sapiens
How it was run: (§1)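 Static toxicity test on uninfected OH-I monolayers at or near 100% confluency, in 2% McCoy's with 0.25% DMSO. Compound given at the three highest concentrations (100, 32, 10 ug/mL). Monolayer reduction was scored against cell control; 50% or greater reduction counted as cytotoxic.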

[3] = Effective concentration dissolved in DMSO against HRV serotype 39 in OH-I cells by multiple-cycle CPE inhibition assay; microscopic; assay type: functional, cell-based, Homo sapiens
How it was run: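 Multiple-cycle CPE inhibition assay, HRV serotype 39 (ATCC), 85% confluent OH-I monolayers in 2% McCoy's, 0.25% DMSO final. Triplicate wells received compound then three serial log virus dilutions. EC50 taken as the concentration giving 50% CPE inhibition.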

[4] = system: WI-38; assay: Effective concentration dissolved in DMSO against HRV serotype 39 in WI-38 cells by multiple-cycle CPE inhibition assay; microscopic; assay type: functional, cell-based; details: Homo sapiens
How it was run: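 Multiple-cycle CPE assay with HRV serotype 39 on 100% confluent WI-38 fibroblasts in 5% EMEM, 0.5% DMSO final. Triplicate monolayers received compound at 32, 10, 3.2, 1.0, 0.1 ug/mL plus three serial log virus dilutions. Read only microscopically (staining too weak) after virus controls reached 80–100% CPE at 32–320 TCID50. EC50 is the concentration giving 50% CPE inhibition.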

[5] = Percent toxicity at 100 ug/mL on OH-I cells; range 50-100 %; assay type: functional, Homo sapiens; how it was run: as §1
[6] = Percent toxicity at 32 ug/mL on OH-I cells; range 50-100 %; assay type: functional, Homo sapiens; how it was run: as §1
[7] = Percent toxicity at 10 ug/mL on OH-I cells; range 50-100 %; assay type: functional, Homo sapiens; how it was run: as §1
[8] = system: WI-38; assay: Cytostatic concentration against WI-38 cells; assay type: functional, Homo sapiens
[9] = system: WI-38; assay: Percent toxicity at 32 ug/mL on WI-38 cells; assay type: functional, Homo sapiens
How it was run: (§2)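 Static toxicity test on uninfected WI-38 monolayers at or near 100% confluency, in 5% EMEM with 0.5% DMSO. Compound given at the three highest concentrations (32, 10, 3.2 ug/mL). Monolayer reduction was scored against cell control; 50% or greater reduction counted as cytotoxic.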

[10] = system: WI-38; assay: Percent toxicity at 10 ug/mL on WI-38 cells; assay type: functional, Homo sapiens; how it was run: as §2

| SMILES | EC50 [1] | EC50 [3] | Toxicity [2] | EC50 [4] | Toxicity [5] | Toxicity [6] | Toxicity [7] | Cytostatic concentration [8] | Toxicity [9] | Toxicity [10] |
| --- | --- | --- | --- | --- | --- | --- | --- | --- | --- | --- |
| CCOC(=O)/C=C/[C@H](C[C@@H]1CCNC1=O)NC(=O)[C@@H](CC(=O)[C@@H](NC(=O)c1cc(C)on1)C(C)C)Cc1ccc(F)cc1 [RUPINTRIVIR] |  |  |  |  |  |  |  | >100 µg/mL |  |  |
| COC(=O)c1ccc(CSc2nnc(-c3ccc4ncccc4c3)n2C)cc1 | 88.4 µM | 142 µM |  | < 82 µM | 30% |  |  |  |  |  |
| O=C(Nc1ccc(SC(F)(F)F)cc1)Nc1ccc(-n2ccc(C(F)(F)F)n2)cc1 | 246 µM | 247 µM |  | 11.2 µM | 100% | 100% | 100% |  | <=50% | <=50% |
| Cc1cc(CCCOc2c(C)cc(-c3noc(C(F)(F)F)n3)cc2C)on1 [PLECONARIL] |  |  |  |  |  |  |  | 30 µg/mL |  |  |

Second part, led by results:

| EC50 [1] | EC50 [3] | SMILES | Toxicity [2] | EC50 [4] | Toxicity [5] | Toxicity [6] | Toxicity [7] | Cytostatic concentration [8] | Toxicity [9] | Toxicity [10] |
| --- | --- | --- | --- | --- | --- | --- | --- | --- | --- | --- |
| 17 µM | 15 µM | CC1(C)CCc2cc(CN3CCN(c4ccc(C(F)(F)F)cn4)CC3)ccc2O1 | 30% | 165 µM | 100% | 100% |  |  |  |  |
| 4.9 µM | 121 µM | COc1cc2c(cc1OC)C(C)N(C(=O)Nc1ccc(OC(F)(F)F)cc1)CC2 (stereo not drawn) |  | < 78 µM | 100% | 100% | 100% |  |  |  |
| 4.3 µM | 7.3 µM | Cc1csc2c(N3CCN(C(=O)Nc4ccc(OC(F)(F)F)cc4)CC3)ncnc12 |  | 48 µM | 100% | 100% | 100% |  |  |  |
| 32.1 µM | 35.7 µM | CC1(C)CCc2cc(CN3CCN(c4ncc(C(F)(F)F)cc4Cl)CC3)ccc2O1 | 30% | < 72.7 µM | 100% | 100% |  |  |  |  |
